High-throughput results as filed in PubChem BioAssay.
E coli WT exp – blocks growth of wild type E. coli BW25113; OD600 absorbance; growth inhibition, % at 100 µM; actives 0.15% (n = 98,000);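 active = growth inhibition above about 50% at one test dose, limit read from the data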;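 note: growth measured after 20 h incubation at 37 °C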
MMP13 inh – MMP13 (human) collagenase inhibition; MMP-13 fTHP FRET cleavage, Mca fluorescence; actives 0.07% (n = 65,000); inhibition, % at 4 µM; AID 570;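 active = inhibition above the mean of compound-free control plate wells plus 3 SD, cut at about 14% in these data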;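 note: 0% = DMSO wells and 100% = wells with reference MMP-13 inhibitor after basal subtraction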
HePTP inhibitor – blocks human HePTP tyrosine phosphatase; P35236; recombinant HePTP phosphatase activity, OD absorbance; inhibition, % at 20 µM; actives 0.64% (n = 110,000); AID 521; in the data active = inhibition above about 50%;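 note: plate controls were vehicle for no effect and reference inhibitor for full effect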
DUSP1 inh – human dual specificity phosphatase 1 inhibition | recombinant MKP-1, OMFP hydrolysis fluorescence | AID 374 | actives 0.15% (n = 65,000) | P28562 | inhibition, %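 (compounds tested at a single concentration somewhere between 10 and 100 µM)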;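 active = inhibition above about 50%, limit read from the data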;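 note: 0% = DMSO max control wells and 100% = wells with enzyme stopped by NaOH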
Cdc25B block – human M-phase inducer phosphatase 2 inhibition; P30305; actives 0.1% (n = 65,000); inhibition, %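 (compounds tested at 10 µM final in the well)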; recombinant Cdc25B, OMFP fluorescence Ex485/Em525; in the data active = inhibition above about 50%
Target sequence (P30305 whole entry, looked up): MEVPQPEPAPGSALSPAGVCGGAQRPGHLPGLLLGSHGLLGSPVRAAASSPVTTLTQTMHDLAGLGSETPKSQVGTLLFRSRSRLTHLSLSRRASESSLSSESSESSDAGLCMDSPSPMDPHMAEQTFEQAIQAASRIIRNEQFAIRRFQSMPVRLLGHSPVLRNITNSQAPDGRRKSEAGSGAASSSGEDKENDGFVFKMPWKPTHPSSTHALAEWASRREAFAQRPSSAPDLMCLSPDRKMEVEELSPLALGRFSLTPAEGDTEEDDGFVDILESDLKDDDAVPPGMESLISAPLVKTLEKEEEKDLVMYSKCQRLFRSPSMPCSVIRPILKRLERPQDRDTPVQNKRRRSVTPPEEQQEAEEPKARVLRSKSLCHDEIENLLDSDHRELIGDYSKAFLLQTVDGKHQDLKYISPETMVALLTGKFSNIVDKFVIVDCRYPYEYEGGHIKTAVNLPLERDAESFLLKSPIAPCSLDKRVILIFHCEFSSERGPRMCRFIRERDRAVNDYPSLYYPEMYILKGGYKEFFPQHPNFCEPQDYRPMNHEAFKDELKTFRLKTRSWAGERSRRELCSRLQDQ
tolC growth inh – E. coli tolC mutant growth inhibition | actives 2.2% (n = 65,000) | growth inhibition, % at 10 µM (by protocol) | E. coli BW25113 tolC mutant growth, OD615;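 active = growth inhibition at or above a cutoff equal to the mean over every tested compound plus 3 SD, cut at about 60% in these data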;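 note: growth measured after 20 h incubation at 37 °C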
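Test system: tolC-deleted E. coli BW25113; medium: LB with kanamycin 50 µg/mL; compound: single-point testing at 10 µM; incubation: 20 h compound exposure of bacteria at 37 °C; signal: OD at 615 nm; evaluation: growth inhibition in percent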
* = called active by the depositor; nt = no result shown. The sample as a whole holds a higher share of hits than the screen did.

SMILES | E coli WT exp | MMP13 inh | HePTP inhibitor | DUSP1 inh | Cdc25B block | tolC growth inh
Cc1ccc(N=Cc2c(C(F)(F)F)[nH]n(-c3ccccc3)c2=O)cc1 | nt | nt | 63.7* | nt | nt | nt
N#C/C(=C\c1ccc(Cl)cc1Cl)C(=O)NCC1CCCO1 (centres undefined) | nt | nt | 2.2 | nt | nt | nt
CCC1=NN2C(=N)/C(=C/c3ccc(-c4ccc(C(=O)O)cc4)o3)C(=O)N=C2S1 | nt | nt | 57.3* | nt | nt | nt
O=C(Nc1ccc(-c2nc3ccccc3[nH]2)cc1)c1ccc(Cl)c(Cl)c1 | nt | nt | 101.4* | nt | nt | nt
COc1ccccc1N1CCN(C(=O)c2oc3cc(C)c(C)cc3c2C)CC1 | -2.0 | -2.0 | 15.3 | 9.2 | 0.4 | 71.6*
O=C(Cn1c(C(=O)NCc2ccco2)cc2sccc21)c1ccccc1 | -20.0 | 5.9 | 1.7 | 23.6 | 0.8 | 64.7*
Clc1ccc(Nc2nc(NCCN3CCOCC3)nc(N3CCOCC3)n2)cc1 | -2.0 | -0.7 | 13.7 | 15.1 | 8.6 | -19.2
CC(C)Oc1ccccc1NC(=O)CSc1nc2ccccc2n1C | nt | nt | 12.3 | nt | nt | nt
O=C(Nc1cccc(C(F)(F)F)c1)c1ccc(Cn2cc(Br)cn2)o1 | 14.0 | nt | nt | nt | nt | nt
COC(=O)c1sccc1NC(=O)c1csc(C)c1 | 3.0 | -2.0 | 10.3 | -8.1 | -0.3 | 98.0*
CCSC(C)CC1C/C(=N/O)c2c(CC)noc2C1 (centres undefined) | 10.0 | 2.6 | -4.1 | -0.3 | -9.4 | 61.1*
COc1ccccc1N1CCN(S(=O)(=O)c2ccc3ccccc3c2)CC1 | nt | nt | 11.8 | nt | nt | nt
CCN(CC)c1ccc(NC(=O)c2cc3ccccc3o2)cc1 | nt | nt | -2.0 | nt | nt | nt
COCc1cc(CN2CCOCC2)c(O)c2ncccc12 | nt | nt | 11.9 | nt | nt | nt
CCc1ccc(NC(=O)C2CC(=O)N(c3ccccc3)C2)cc1 (centres undefined) | nt | nt | -0.7 | nt | nt | nt
COc1ccc(-c2nnc(SCC(=O)c3ccc(C)o3)o2)cc1 | nt | -1.4 | nt | 2.4 | 4.0 | 14.7
N=c1n(CCN2CCCCC2)c2ccccc2n1CC(O)c1ccc(Cl)c(Cl)c1 (centres undefined) | 98.0* | nt | nt | nt | nt | nt
CCCCN(CCCNC(=O)CN1C(=O)COc2ccccc21)c1ccccc1 | 1.0 | 1.9 | -0.1 | 16.2 | -20.0 | 61.2*
O=C1NC(=S)N(c2cccc(Br)c2)C(=O)/C1=C/c1ccc(-c2cccc([N+](=O)[O-])c2)o1 | nt | nt | 25.2 | nt | nt | nt
CCOC(=O)c1c(NC(=O)c2cc3ccccc3oc2=O)sc(C)c1CC | nt | nt | 5.3 | nt | nt | nt
O=C(NC(=S)NNC(=O)c1cccs1)c1ccco1 | 67.0* | nt | nt | nt | nt | nt
O=C(CSc1ncn[nH]1)NCCOc1ccccc1 | 5.0 | 0.1 | -0.8 | 6.4 | 1.3 | -13.1
CCCC(=O)Nc1cccc(NC(=O)c2cc([N+](=O)[O-])ccc2Cl)c1 | nt | nt | 7.7 | nt | nt | nt
C(=Nc1ccc(-c2nnc(-c3ccccc3)o2)cc1)c1c2ccccc2cc2ccccc12 | nt | nt | 10.1 | nt | nt | nt
N#C/C(=C/c1ccc(I)o1)C(=O)Nc1ccc(Cl)c(Cl)c1 | nt | nt | 0.7 | nt | nt | nt
SMILES | E coli WT exp | MMP13 inh | HePTP inhibitor | DUSP1 inh | Cdc25B block | tolC growth inh
Cc1ccc(OCCCc2c(C)n[nH]c2C)c(C)c1 | nt | nt | -2.3 | nt | nt | nt
CCOc1ccc(-c2[nH]ncc2Oc2ccccc2OCC)c(O)c1 | 22.0 | -1.1 | -3.3 | 21.9 | -0.2 | 95.1*
N#CC1=C(N)NC(SCc2ccccc2)=C(C#N)C12CCCCC2 | 16.0 | 0.3 | 3.7 | 6.8 | -11.0 | 61.7*
CCOC(=O)COc1ccc(/C=C2\C(=O)NC(=O)N(c3cc(C)cc(C)c3)C2=O)cc1OC | nt | nt | 6.2 | nt | nt | nt
COc1cc(NC(=O)c2cccc(Br)c2)c(C(=O)O)cc1OC | nt | nt | 6.8 | nt | nt | nt
CCCCCCCCC[n+]1cccc2c3ccccc3ccc21 | 70.0* | nt | nt | nt | nt | nt
O=C(COc1ccccc1)Nc1nnc(-c2ccc(Cl)s2)o1 | 55.0* | -12.6 | 3.5 | 3.2 | 0.7 | 95.8*
CCc1cc2c(=O)n(Cc3ccco3)c(SCC(=O)N3CCCc4ccccc43)nc2s1 | -17.0 | 0.8 | 7.7 | 27.0 | -5.9 | 14.2
CN(C)c1ccc(/C=C/C(=O)c2cccc([N+](=O)[O-])c2)cc1 | nt | nt | 6.9 | nt | nt | nt
CCOc1ccccc1N1CCN(Cc2ccc(Br)s2)CC1 | 23.0 | -0.5 | 5.2 | 6.7 | -13.4 | 96.9*
O=C(O)c1ccc2c(c1)N(Cc1ccccc1)C(=O)c1ccccc1S2=O (centres undefined) | 4.0 | 4.1 | 7.8 | 2.0 | 66.0* | -23.5
Fc1ccc(-c2nc(-c3ccc(C(F)(F)F)cc3)no2)cc1 | nt | nt | -8.8 | nt | nt | nt
CCc1cc2c(=O)n(Cc3ccco3)c(SCc3c(C)noc3C)nc2s1 | -28.0 | 5.6 | 1.2 | 7.2 | -18.9 | 64.7*
Cc1cccc(NC(=O)c2ccccc2NC(=O)/C=C\c2ccco2)c1C | nt | nt | 6.3 | nt | nt | nt
O=C1C(=O)N(c2cccnc2)C(c2cccc([N+](=O)[O-])c2)/C1=C(\O)c1ccc(Cl)cc1 (centres undefined) | nt | nt | -12.1 | nt | nt | nt
O=C(NCCCc1ccccc1)c1ccccc1O | 26.0 | nt | -4.7 | 5.3 | -2.3 | 66.6*
O=C(O)c1cc(-c2ccc(/C=C/c3cc(C(F)(F)F)[nH]c(=O)n3)o2)ccc1Cl | nt | nt | 65.3* | nt | nt | nt
CCOc1ccc(/C=C2/NC(=S)NC2=O)cc1Cl | nt | nt | -5.3 | nt | nt | nt
CCCCSc1nnc2c(n1)OC1(Nc3ccccc3-2)C(=O)Nc2ccc(Br)cc21 (centres undefined) | nt | nt | -2.2 | nt | nt | nt
CC(C)(C)c1ccc(C(=O)Nc2ccc(NC(=O)COc3ccccc3Cl)cc2)cc1 | nt | nt | 0.5 | nt | nt | nt
CCOc1cc(/C=C2/C(=O)NN(c3ccc(I)cc3)C2=O)ccc1O | nt | nt | 89.9* | nt | nt | nt
Cc1ccc(S(=O)(=O)N(Cc2ccc(F)cc2)Cc2ccco2)cc1 | 0.0 | 5.3 | 5.7 | 8.1 | -1.2 | 66.4*
COc1cc(NC(=O)c2cccc(Br)c2)ccc1NC(=O)c1cc2ccccc2o1 | nt | nt | -9.3 | nt | nt | nt
N=c1n(CCN2CCCCC2)c2ccccc2n1CC(O)c1cccc(Br)c1 (centres undefined) | 18.0 | -1.8 | -10.4 | 1.5 | -25.5 | 35.4
CCOc1cc(/C=C/C(=O)O)cc(I)c1OCC | nt | nt | -12.2 | nt | nt | nt
SMILES | E coli WT exp | MMP13 inh | HePTP inhibitor | DUSP1 inh | Cdc25B block | tolC growth inh
O=C(c1ccco1)N1CCN(c2ncnc3c2[nH]c2ccc(Br)cc23)CC1 | -7.0 | -10.1 | 2.5 | 8.0 | -3.4 | 65.5*
O=C(Nc1nccs1)C(NS(=O)(=O)c1ccc(Br)s1)c1ccccc1 (centres undefined) | -4.0 | -1.3 | 11.0 | 0.1 | -8.4 | 61.0*
COc1ccc(C(NC(=O)c2ccccc2F)c2ccc(OC)c(OC)c2)cc1 (centres undefined) | nt | nt | -0.9 | nt | nt | nt
Fc1ccc(NC(=S)Nc2ccc(F)c(Cl)c2)cc1Cl | 89.0* | nt | nt | nt | nt | nt
Brc1cccc(-c2n[nH]c(-c3ccccc3)n2)c1 | -6.0 | 1.6 | 5.1 | 31.1 | -2.0 | 97.5*
CC(C)n1c(C(=O)OCC(=O)NCc2ccc3c(c2)OCO3)cc2sccc21 | -21.0 | 5.3 | -11.4 | 0.6 | -5.8 | 57.9
CCOC(=O)c1cc2sccc2n1CC(=O)N1CCCc2ccccc21 | -3.0 | 3.9 | 1.0 | -1.8 | 3.5 | 100.0*
